Experimental data taken from ChEMBL document CHEMBL4425125, “Development of a Dual-Acting Antibacterial Agent (TNP-2092) for the Treatment of Persistent Bacterial Infections” (J Med Chem, 2016).
pIC50: −log10 of the molar value. In brackets after ≈: the same amount, converted by molar mass.

How the values were obtained:
Staphylococcus aureus [1] = test: Bactericidal activity against methicillin-sensitive Staphylococcus aureus 29213 infected in mouse macrophages assessed as induction of bacterial kill at 4 ug/ml in presence of 4 ug/ml rifampin after 24 hrs; type: functional
[2] = target: DNA gyrase (Staphylococcus aureus) (UniProt P0A0K8+P20831)
Staphylococcus aureus [3] = test: Bactericidal activity against methicillin-resistant Staphylococcus aureus 67-0; type: functional
[4] = target: Topoisomerase IV (Staphylococcus aureus) (UniProt P0C1U9+P0C1S7)
[5] = target: DNA topoisomerase 2-alpha (Homo sapiens) (UniProt P11388)
Staphylococcus aureus [6] = test: Antimicrobial activity against Staphylococcus aureus isogenic forms expressing rpoB H481Y and parC S80F mutant; type: functional
Method in brief: (§1)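 MIC (μg/mL) on otherwise isogenic derivatives of S. aureus ATCC 29213 that carry the rifamycin-resistance allele rpoB H481Y and/or the quinolone-resistance alleles parC S80F and gyrA S84L. The wild-type parent is the reference strain. MICs were determined both by agar dilution and by broth dilution, tested side by side on the same panel.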

Staphylococcus aureus [7] = tested on: Staphylococcus aureus
Staphylococcus aureus [8] = test: Antimicrobial activity against Staphylococcus aureus isogenic forms expressing parC S80F mutant; type: functional; method in brief: as §1
[9] = Inhibition of wild type Staphylococcus aureus RNA polymerase assessed as reduction in RNA product formation
Staphylococcus aureus [10] = test: Antimicrobial activity against Staphylococcus aureus isogenic forms expressing gyrA S84L mutant; type: functional
Staphylococcus aureus [11] = test: Antimicrobial activity against wild type Staphylococcus aureus; type: functional
Staphylococcus aureus [12] = test: Antimicrobial activity against methicillin-sensitive Staphylococcus aureus clinical isolates by broth dilution method; type: functional
Streptococcus pneumoniae = test: Antimicrobial activity against Streptococcus pneumoniae clinical isolates by broth dilution method; type: functional
Staphylococcus aureus [13] = test: Antimicrobial activity against methicillin-resistant Staphylococcus aureus clinical isolates by broth dilution method; type: functional
[14] = Inhibition of RIF-resistant Staphylococcus aureus RNA polymerase RpoB H481Y mutant assessed as reduction in RNA product formation
Staphylococcus aureus [15] = test: Antimicrobial activity against Staphylococcus aureus isogenic forms expressing rpoB H481Y mutant; type: functional
Staphylococcus aureus [16] = test: Antimicrobial activity against Staphylococcus aureus isogenic forms expressing rpoB H481Y/gyrA S84L/parC S80F mutant; type: functional; method in brief: as §1
Staphylococcus aureus [17] = test: Antimicrobial activity against methicillin-resistant Staphylococcus aureus 67-0; type: functional
Streptococcus pyogenes = test: Antimicrobial activity against Streptococcus pyogenes clinical isolates by broth dilution method; type: functional
Staphylococcus aureus [18] = test: Antimicrobial activity against Staphylococcus aureus isogenic forms expressing gyrA S84L and parC S80F mutant; type: functional; method in brief: as §1
[19] = tested on: Staphylococcus epidermidis; test: Antimicrobial activity against methicillin-sensitive Staphylococcus epidermidis clinical isolates by broth dilution method; type: functional
[20] = tested on: Staphylococcus epidermidis; test: Antimicrobial activity against methicillin-resistant Staphylococcus epidermidis clinical isolates by broth dilution method; type: functional
Streptococcus agalactiae = test: Antimicrobial activity against Streptococcus agalactiae clinical isolates by broth dilution method; type: functional
Staphylococcus aureus [21] = test: Antimicrobial activity against Staphylococcus aureus isogenic forms expressing rpoB H481Y and gyrA S84L mutant; type: functional

## COc1c(N2C[C@@H]3CCCN[C@@H]3C2)c(F)cc2c(=O)c(C(=O)O)cn(C3CC3)c12 [MOXIFLOXACIN]
Staphylococcus aureus [1]
  Activity: <=99.9%

## O=C(O)c1cn(C2CC2)c2cc(N3CCNCC3)c(F)cc2c1=O [CIPROFLOXACIN]
[2]
  CC50: 5 µM
Staphylococcus aureus [3]
  MBC: 16 µg/mL (≈ 48.3 µM)
[4]
  CC50: 0.4 µM
[5]
  CC50: > 150 µM
Staphylococcus aureus [6]
  MIC: 2 µg/mL (≈ 6.04 µM)
Staphylococcus aureus [7]
  CC50: 31 µM
Staphylococcus aureus [8]
  MIC: 2 µg/mL (≈ 6.04 µM)

## CO[C@H]1/C=C/O[C@@]2(C)Oc3c(C)c(O)c4c(O)c(c(/C=N/N5CCN(C)CC5)c(O)c4c3C2=O)NC(=O)/C(C)=C\C=C\[C@H](C)[C@H](O)[C@@H](C)[C@@H](O)[C@@H](C)[C@H](OC(C)=O)[C@@H]1C [RIFAMPIN]
[9]
  pIC50: 7.82
Staphylococcus aureus [10]
  MIC: 0.008 µg/mL (≈ 0.00972 µM)
Staphylococcus aureus [11]
  MIC: 0.008 µg/mL (≈ 0.00972 µM)
Staphylococcus aureus [12]
  MIC50: 0.015 µg/mL (≈ 0.0182 µM)
  MIC90: 0.015 µg/mL (≈ 0.0182 µM)
Streptococcus pneumoniae
  MIC: 0.12 to 1 µg/mL (≈ 0.146 to 1.22 µM)
  MIC50: 0.25 µg/mL (≈ 0.304 µM)
  MIC90: 0.25 µg/mL (≈ 0.304 µM)
Staphylococcus aureus [13]
  MIC: 0.008 to 4 µg/mL (≈ 0.00972 to 4.86 µM)
  MIC50: 0.015 µg/mL (≈ 0.0182 µM)
  MIC90: 0.015 µg/mL (≈ 0.0182 µM)
[14]
  pIC50: < 4.60
Staphylococcus aureus [15]
  MIC: > 250 µg/mL
Staphylococcus aureus [3]
  MBC: 2 µg/mL (≈ 2.43 µM)
Staphylococcus aureus [16]
  MIC: > 250 µg/mL
Staphylococcus aureus [17]
  MIC: 0.008 µg/mL (≈ 0.00972 µM)
Staphylococcus aureus [6]
  MIC: > 250 µg/mL
Streptococcus pyogenes
  MIC50: 0.06 µg/mL (≈ 0.0729 µM)
  MIC90: 0.12 µg/mL (≈ 0.146 µM)
Staphylococcus aureus [18]
  MIC: 0.008 µg/mL (≈ 0.00972 µM)
[19]
  MIC50: 0.015 µg/mL (≈ 0.0182 µM)
  MIC90: 0.015 µg/mL (≈ 0.0182 µM)
[20]
  MIC: >=0.004 - 4 ug ml-1
[20]; Staphylococcus epidermidis
  MIC50: 0.015 µg/mL (≈ 0.0182 µM)
  MIC90: > 4 µg/mL
Streptococcus agalactiae
  MIC: 0.03 to 2 µg/mL (≈ 0.0365 to 2.43 µM)
  MIC50: 0.12 µg/mL (≈ 0.146 µM)
  MIC90: 0.12 µg/mL (≈ 0.146 µM)
Staphylococcus aureus [8]
  MIC: 0.008 µg/mL (≈ 0.00972 µM)
Staphylococcus aureus [21]
  MIC: > 250 µg/mL

## CN[C@H](CC(C)C)C(=O)N[C@H]1C(=O)N[C@@H](CC(N)=O)C(=O)N[C@H]2C(=O)N[C@H]3C(=O)N[C@H](C(=O)N[C@H](C(=O)O)c4cc(O)cc(O)c4-c4cc3ccc4O)[C@H](O)c3ccc(c(Cl)c3)Oc3cc2cc(c3O[C@@H]2O[C@H](CO)[C@@H](O)[C@H](O)[C@H]2O[C@H]2C[C@](C)(N)[C@H](O)[C@H](C)O2)Oc2ccc(cc2Cl)[C@H]1O [VANCOMYCIN]
Staphylococcus aureus [3]
  MBC: 1 µg/mL (≈ 0.69 µM)
Staphylococcus aureus [17]
  MIC: 1 µg/mL (≈ 0.69 µM)
